Measured values from different studies.
Lines come from different studies, so protocols differ.
Cell line: BEAS-2B
Observed: cell growth or viability
Technique: MTT

OC1CCN(c2ccc(/C=N/NC(=S)Nc3cccc(Cl)c3Cl)cc2)CC1
IC50 (24 h): 16.9 µM

Cc1cc(C)n(Cn2ccnc2)n1
IC50 (24 h): 339 µM

OC1CCN(c2ccc(/C=N/NC(=S)NC3CCCCC3)cc2)CC1
IC50 (24 h): 14.5 µM

Cc1cc(C)n(Cn2cnc3ccccc32)n1
IC50 (24 h): 739 µM

C/C(=N\C(=S)/N=C(\C)c1c(O)c2ccccc2oc1=O)c1c(O)c2ccccc2oc1=O
IC50 (48 h): 9.01 µM

CCOC(=O)c1cc(C)n(Cn2cnc3ccccc32)n1
IC50 (24 h): 422 µM

OC1CCN(c2ccc(/C=N/NC(=S)NCc3ccccc3)cc2)CC1
IC50 (24 h): 12.6 µM

C[C@H]1[C@H](C)CC[C@]2(C(=O)O)CC[C@]3(C)C(=CC[C@@H]4[C@@]5(C)CC[C@H](O)C(C)(C)[C@@H]5CC[C@]43C)[C@H]12
IC50 (24 h): 16 µM

C/C(=N\NC(=O)/N=C(\C)c1c(O)c2ccccc2oc1=O)c1c(O)c2ccccc2oc1=O
IC50 (48 h): 50.3 µM

COc1cccc2c1C(=O)c1c(O)c3c(c(O)c1C2=O)C[C@@](O)(C(=O)CO)C[C@@H]3O[C@H]1C[C@H](N)[C@H](O)[C@H](C)O1
IC50 (24 h): > 100 µM

CC(=O)c1c(O)c2ccccc2oc1=O
IC50 (48 h): 28.9 µM

OC1CCN(c2ccc(/C=N/NC(=S)NCCc3ccccc3)cc2)CC1
IC50 (24 h): 15 µM

Cc1cc(Cn2ccnc2)nn1C
IC50 (24 h): > 800 µM

C/C(=N\C(=O)/N=C(\C)c1c(O)c2ccccc2oc1=O)c1c(O)c2ccccc2oc1=O
IC50 (48 h): 21.9 µM
